Calls of active or inactive are those of the source. The rule behind the calls is not given here.
Experiments:
Cereblon isoform 4 = biological target: T1, Cereblon isoform 4 (Magnetospirillum gryphiswaldense, UniProt A4TVL0); experiment: Inhibition of MANT-uracil binding to wild-type Magnetospirillum gryphiswaldense CRBN isoform 4 by FRET assay
T1 sequence (A4TVL0 whole entry): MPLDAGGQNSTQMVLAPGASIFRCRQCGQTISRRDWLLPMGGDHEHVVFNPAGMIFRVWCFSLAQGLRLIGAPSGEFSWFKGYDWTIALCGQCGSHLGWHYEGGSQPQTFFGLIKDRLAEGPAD
How it was run: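 Wild-type MsCI4 FRET binding assay, following an earlier protocol. Compounds were dissolved in DMSO, or in water or bicarbonate buffer where soluble. Ki values were derived from the binding curves.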

[1] = biological target: Protein cereblon/Zinc finger protein Aiolos (Homo sapiens) (UniProt Q96SW2+Q9UKT9); experiment: Inhibition of CRBN-mediated IKFZ3 degradation in human OPM2 cells measured after 24 hrs by Western blot analysis; assay type: cell-based
Chain of Protein cereblon/Zinc finger protein Aiolos (Homo sapiens) (Q96SW2 whole entry, looked up): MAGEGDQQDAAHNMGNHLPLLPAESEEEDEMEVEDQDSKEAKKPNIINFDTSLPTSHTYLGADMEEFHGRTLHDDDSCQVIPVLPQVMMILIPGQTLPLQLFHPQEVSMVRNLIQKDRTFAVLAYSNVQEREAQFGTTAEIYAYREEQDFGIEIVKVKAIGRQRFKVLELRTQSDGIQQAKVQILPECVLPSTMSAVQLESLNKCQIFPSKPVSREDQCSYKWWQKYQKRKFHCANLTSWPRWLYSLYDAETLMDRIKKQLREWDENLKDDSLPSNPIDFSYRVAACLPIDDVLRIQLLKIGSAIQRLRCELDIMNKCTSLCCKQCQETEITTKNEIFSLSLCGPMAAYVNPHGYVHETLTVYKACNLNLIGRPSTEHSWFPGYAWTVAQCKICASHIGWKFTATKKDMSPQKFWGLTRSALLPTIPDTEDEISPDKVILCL
Chain of Protein cereblon/Zinc finger protein Aiolos (Homo sapiens) (Q9UKT9 whole entry, looked up): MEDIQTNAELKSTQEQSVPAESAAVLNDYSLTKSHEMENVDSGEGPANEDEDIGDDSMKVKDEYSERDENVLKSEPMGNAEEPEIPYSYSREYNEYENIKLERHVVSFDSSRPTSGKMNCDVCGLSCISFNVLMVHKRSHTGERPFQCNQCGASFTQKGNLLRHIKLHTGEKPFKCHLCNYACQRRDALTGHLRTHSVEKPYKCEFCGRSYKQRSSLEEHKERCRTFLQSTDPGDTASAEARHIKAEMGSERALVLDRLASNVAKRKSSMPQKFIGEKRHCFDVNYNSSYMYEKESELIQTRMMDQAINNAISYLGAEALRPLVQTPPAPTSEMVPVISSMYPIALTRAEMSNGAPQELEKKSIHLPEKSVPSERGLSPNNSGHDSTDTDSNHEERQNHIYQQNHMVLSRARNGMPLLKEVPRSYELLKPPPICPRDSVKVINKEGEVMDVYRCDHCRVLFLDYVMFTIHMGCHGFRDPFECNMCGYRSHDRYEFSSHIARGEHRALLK

[2] = Solubility of the compound in bicarbonate buffer; assay type: physicochemical
THP-1 = experiment: Inhibition of TPA-induced TNFalpha production in human THP1 cells at 3 uM by ELISA relative to control; assay type: functional
[3] = Solubility of the compound in water; assay type: physicochemical; conditions: buffer
[4] = Terminal elimination half life in healthy human at 50 to 400 mg, po at pH 7.4; assay type: ADME, organism-based; conditions: in vivo, read-out: beta t1/2

Compound	Ki (Cereblon isoform 4)	inhibition [1]	further results
Nc1cccc2c1C(=O)N(C1CCC(=O)NC1=O)C2=O (stereo unspecified) [POMALIDOMIDE]	0.8 µM	–	–
Nc1cccc2c1CN(C1CCC(=O)NC1=O)C2=O (stereo unspecified) [LENALIDOMIDE]	3.1 µM	–	–
O=C(O)CCC(=O)NCc1ccc(COC(=O)NC2CC(=O)NC2=O)cc1 (stereo unspecified)	12 µM	inactive	solubility [2]: > 200 mM
O=C(/C=C/c1ccccc1)NC1CC(=O)NC1=O (stereo unspecified)	20 µM	–	–
O=C1CCC(N2C(=O)c3ccc([N+](=O)[O-])cc3C2=O)C(=O)N1 (stereo unspecified)	9 µM	inactive	–
O=C1CC(N2C(=O)c3ccc([N+](=O)[O-])cc3C2=O)C(=O)N1 (stereo unspecified)	11 µM	inactive	–
O=C1CCC(NC(=O)c2ccccc2C(=O)O)C(=O)N1 (stereo unspecified)	–	–	inhibition at 3 µM (THP-1): 80%
NC[C@H]1CC[C@@H](COC(=O)NC2CC(=O)NC2=O)CC1.O=C(O)C(F)(F)F (stereo partly specified)	–	inactive	solubility [3]: Soluble
O=C1CCC(NC(=O)OC[C@@H]2CCCN2)C(=O)N1 (stereo partly specified)	45 µM	inactive	–
NC[C@H]1CC[C@@H](COC(=O)NC2CCC(=O)NC2=O)CC1.O=C(O)C(F)(F)F (stereo partly specified)	–	inactive	solubility [3]: Soluble
O=C1CC(NC(=O)c2cc([N+](=O)[O-])cc([N+](=O)[O-])c2)C(=O)N1 (stereo unspecified)	> 99 µM	inactive	–
O=C1CCC(N2C(=O)c3ccccc3C2=O)C(=O)N1 (stereo unspecified) [THALIDOMIDE]	–	–	half-life [4]: 330 to 438 min
O=C1CC(NC(=O)OC[C@@H]2CCCN2)C(=O)N1 (stereo partly specified)	–	inactive	–
Nc1cccc2c1C(=O)N(C1CC(=O)NC1=O)C2=O (stereo unspecified)	> 40 µM	–	–
O=C1CC(NC(=O)c2sc3cccc(Cl)c3c2Cl)C(=O)N1 (stereo unspecified)	20 µM	inactive	–
O=C1CC(NC(=O)c2sc3ccccc3c2Cl)C(=O)N1 (stereo unspecified)	> 40 µM	inactive	–
NCc1ccc(COC(=O)NC2CC(=O)NC2=O)cc1.O=C(O)C(F)(F)F (stereo unspecified)	12 µM	inactive	solubility [3]: Soluble
O=C1CC(NC(=O)OCc2ccccc2)C(=O)N1 (stereo unspecified)	4 µM	–	–
O=C1CC(NC(=O)Cc2ccccc2)C(=O)N1 (stereo unspecified)	> 40 µM	inactive	–
O=C1CC(N2C(=O)c3cccc([N+](=O)[O-])c3C2=O)C(=O)N1 (stereo unspecified)	> 40 µM	inactive	–
O=C1CCC(N2C(=O)c3cccc([N+](=O)[O-])c3C2=O)C(=O)N1 (stereo unspecified)	> 40 µM	inactive	–
CC(C)=CC(=O)NC1CC(=O)NC1=O (stereo unspecified)	> 40 µM	inactive	–
O=C(O)CCC(=O)NCc1ccc(COC(=O)NC2CCC(=O)NC2=O)cc1 (stereo unspecified)	36 µM	inactive	solubility [2]: > 200 mM
